Bioassay records: PubChem BioAssay, several laboratories
In the library only some 2.5% were active in any assay of this set; here they are far more common.
NLRP3 yeast inh = NALP3 inflammasome inhibitors in reconstituted yeast, primary screen, luminescence, uHTS | Yeast reconstituted NLRP3/ASC/caspase-1, beta-gal luminescence, 24 h | inhibition, % at 10 µM | 330,000 tested, 0.39% active | AID 2825, 2010;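 active = inhibition of 50% or more; inactive = inhibition below 50%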
Bfl-1 A1 inh = caspase 3/7 activation in MEF A1-2A-BIM cells, primary screen, A1 inhibitor project, cell-based, luminescence, HTS; Caspase-Glo 3/7 luminescence, 3 h; percent of clofoctol response, vehicle zero; caspase activation, % (test concentration not listed); 330,000 tested, 0.066% active;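 active = over half of replicate activation scores above 10%, or exactly half above 10 with the replicate mean above 10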
TbMetRS inhib = T. brucei MetRS inhibitors, primary screen, biochemical, luminescence | purified T. brucei MetRS, ATP depletion, Kinase-Glo luminescence | inhibition, % at 11.9 µM | 360,000 tested, 0.4% active | AID 624268, 2012;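 active = inhibition above a per-plate cutoff of the control wells' mean inhibition plus 3 SD, cut at about 5.5% in these data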
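Dosing: 11.9 µM single point; system: parasite MetRS enzyme; technique: luminescence of leftover ATP; times: 15 min enzyme-compound preincubation, 2 h reaction, 10 min detection, 25 °C; replicates: each compound tested once; read-out basis: percent inhibition relative to median high and low control wells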
MC4R barr agon = MC4R agonists recruiting beta-arrestin, primary screen, cell-based, luminescence, agonist arm of biased-ligand search; U2OS MC4R beta-arrestin complementation; percent of melanotan II response, DMSO zero; activation, % at 8.9 µM; 360,000 tested, 0.98% active;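 active = activation above a per-plate cutoff, the mean activation of sample wells on that plate plus 3 SD, cut at about 8% in these data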
Target sequence (P32245 whole entry, looked up): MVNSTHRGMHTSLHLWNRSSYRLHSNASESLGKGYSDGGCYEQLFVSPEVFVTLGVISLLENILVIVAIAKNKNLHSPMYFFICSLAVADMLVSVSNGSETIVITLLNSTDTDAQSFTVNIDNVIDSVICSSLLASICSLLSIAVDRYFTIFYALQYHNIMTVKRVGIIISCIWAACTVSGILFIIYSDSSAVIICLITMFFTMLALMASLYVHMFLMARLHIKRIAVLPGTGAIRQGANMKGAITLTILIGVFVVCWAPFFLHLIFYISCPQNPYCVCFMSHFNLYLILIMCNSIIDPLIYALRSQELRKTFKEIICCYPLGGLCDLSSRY
MC4R antagonist = MC4R antagonists of cAMP signaling, primary screen, cell-based, TR-FRET, antagonist arm of biased-ligand search; Melanocortin receptor 4 (Homo sapiens), P32245; MC4R-expressing cells, MTII-stimulated cAMP, LANCE TR-FRET; inhibition, % at 6.5 µM; 360,000 tested, 0.48% active; AID 540295, 2011;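 active = inhibition above its plate's cutoff, the mean of tested wells on that plate plus 3 SD, cut at about 29% in these data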
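System: U2OS cells stably expressing human melanocortin 4 receptor (MC4R). Reagent: Melanotan II challenge after compound preincubation. Doses: 6.5 µM. Times: 30-min compound, 1-h challenge, 1-h detection, room temperature. Measured by: TR-FRET with Eu-cAMP and labeled anti-cAMP, 671 nm. Replicates: singlicate.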
NALP1 yeast inh = NALP1 inflammasome inhibitors in reconstituted yeast, colorimetric, S. cerevisiae, triplicate retest; S. cerevisiae NALP1/ASC/caspase-1 growth, X-gal OD620, 72 h; inhibition, % at 10 µM; 280,000 tested, 0.61% active; in the data active = inhibition mostly above about 24%, no sharp cut-off; inactive = mostly below about 32%
NALP3 confirm = NALP3 inhibitors retested in yeast, confirmation, luminescence, single concentration. shares compounds with NLRP3 yeast inh. inhibition, % at 10 µM. AID 435006, 2010. 1,300 tested, 81% active. yeast expressing human NALP3; in the data active = inhibition above about 48%
Casp1 ASC ctr = CASP1-PYCARD signaling inhibition in yeast, confirmatory test, counterassay for NLRP3 inhibitor program, one-dose; AID 488784, 2010; yeast expressing Caspase-1-ASC, luminescence counter screen; 1,000 tested, 66% active; shares compounds with NLRP3 yeast inh; inhibition, % at 10 µM
NALP3 yeast rt = NALP3 inhibitors in yeast, repeat test, confirmation, luminescence, single concentration, retest. shares compounds with NLRP3 yeast inh. yeast expressing human NALP3, luminescence read-out. inhibition, % at 10 µM. 1,000 tested, 53% active
U2OS cAMP counter = nonselective cAMP signaling inhibitors, parental cells, counter-screen for MC4R biased antagonist project, cell-based, TR-FRET, U2OS, forskolin, triplicate. shares compounds with MC4R antagonist. inhibition, % at 6.5 µM. LANCE TR-FRET. 1,600 tested, 26% active;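 active = mean inhibition over triplicates above the low-control well mean plus 3 SD, set per campaign, cut at about 13% in these data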;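 also: signal is single emission at 671 nm which falls as cellular cAMP rises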
MC4R cAMP antag = MC4R cAMP antagonists, retest, confirmation, cell-based, TR-FRET; shares compounds with MC4R antagonist; MC4R-expressing cells, MTII-stimulated cAMP; inhibition, % at 6.5 µM; 1,600 tested, 27% active; AID 602195, 2012; in the data active = inhibition above about 29%
Tb MetRS conf = T. brucei MetRS inhibitors, confirmation, biochemical, luminescence | shares compounds with TbMetRS inhib | T. brucei MetRS enzyme, luminescence (ATP depletion) | inhibition, % at 11.9 µM | 1,400 tested, 93% active; in the data active = inhibition above about 7%
Jurkat tox = Jurkat T cell cytotoxicity, cytotoxicity control for T. brucei MetRS inhibitor project, luminescence, high throughput; shares compounds with TbMetRS inhib; Jurkat cells viability, ATP luminescence; inhibition, % at 8.3 µM; 1,400 tested, 12% active; in the data active = inhibition above about 15%
TbMetRS FP orth = T. brucei MetRS inhibitors, orthogonal assay for T. brucei MetRS inhibitor project, biochemical, fluorescence polarization. 1,400 tested, 44% active. shares compounds with TbMetRS inhib. inhibition, % at 11.9 µM. purified T. brucei MetRS; in the data active = inhibition above about 17%
Hits are given with their value; . = inactive; / = no result shown. Rule as the data show it, unless noted: active = inhibition above about 50%; inactive = the rest.

SMILES | NLRP3 yeast inh | Bfl-1 A1 inh | TbMetRS inhib | MC4R barr agon | MC4R antagonist | NALP1 yeast inh | U2OS cAMP counter | MC4R cAMP antag | others
Cc1c(C(=O)NCc2ccc(F)cc2)oc2ccc(S(=O)(=O)N3CCOCC3)cc12 | . | . | . | . | 32 | . | . | .
COc1cccc(NC(=O)Cc2ccccc2)c1 | . | . | . | . | . | . | / | /
C=C(C(=O)c1ccccc1)C(C)CC(=O)c1ccccc1 (centres undefined) | . | . | . | . | 33 | . | 23 | 50
NC(=O)COC(=O)[C@H](Cc1c[nH]c2ccccc12)NC(=O)c1ccc(F)cc1 | . | . | . | . | 32 | . | 14 | .
CC(C)c1nnc(NC(=O)c2nc(S(=O)(=O)Cc3ccccc3)ncc2Cl)s1 | . | / | . | . | 51 | . | 25 | 47
COc1ccc(N2CCN(C(=O)c3ccc(COc4ccc5c(C)cc(=O)oc5c4)cc3)CC2)cc1 | . | . | . | . | 31 | . | . | .
CCCCN(C(=O)c1cccc(S(=O)(=O)N(CC)c2ccccc2)c1)c1c(N)n(CC(C)C)c(=O)[nH]c1=O | / | / | . | . | . | / | / | /
C=CCn1c(C)cc(/C([O-])=C(/C(=S)Nc2ccc(OC(F)F)cc2)[n+]2ccc(N(C)C)cc2)c1C | . | . | . | . | 29 | . | . | .
Nc1nonc1-n1nnc(C(=O)N/N=C/c2cccc(F)c2)c1CN1CCCCCC1 | . | . | . | . | . | / | / | /
COc1ccccc1N(C(C)=O)C1=C(Cl)C(=O)c2ccccc2C1=O | / | / | . | . | 98 | / | 50 | .
CCCC(=O)NC1=C(Cl)C(=O)c2ccccc2C1=O | / | / | . | . | 93 | / | 78 | 106
CN(Cc1ccccc1)c1nc(N)nc(Cl)c1C=O | . | . | . | . | 34 | . | 17 | .
COc1ccc(C(=O)OCCN=C2NS(=O)(=O)c3ccccc32)cc1OC | . | . | . | . | 30 | . | . | .
O=C(O)CCn1c(=O)n(CCC(=O)O)c(=O)n(CCC(=O)O)c1=O | . | . | . | . | 29 | . | . | .
Cc1cc2nc(-c3ccco3)c(Cc3cccc(Cl)c3)n2c(C)c1Br | / | / | . | / | / | / | / | /
COc1ccc(N2CCN(C(=O)NCc3ccc(OC)c(Cl)c3)CC2)cc1 | . | . | . | . | 31 | . | . | .
CCCNC(=O)C1(C)CCCN(C(=O)c2c(C)noc2C)C1 (centres undefined) | / | / | . | . | . | / | / | /
COc1ccc(OC)c(NC(=O)C(CC(C)C)NC(=O)C2CCCCC2)c1 (centres undefined) | . | . | . | . | . | / | / | /
O=[N+]([O-])c1ccccc1-c1ccc(/C=N/n2cnnc2)o1 | . | . | . | . | . | . | / | /
CCOc1ccccc1NC(=O)c1cc(C(=O)c2cc(OC)ccc2O)coc1=N | . | . | . | . | 33 | . | . | .
C=CCCC(=O)N1C[C@H]2CON(C)[C@H]2C[C@H]1c1cccc(Br)c1 | / | / | . | . | . | / | / | /
CC1=C(CO)C(=O)OC([C@@H](C)C2CC[C@H]3C4C[C@H]5O[C@]56[C@@H](O)C=CC(=O)[C@]6(C)C4CC[C@]23C)C1 (some centres undefined) | / | . | . | . | 39 | . | . | 48
CC(=O)Nc1cccc(Oc2cc(C#N)c(C#N)cc2N2CCCCCC2)c1 | . | . | . | . | 33 | . | . | .
O=[N+]([O-])c1ccc(NC(=S)NCCc2ccc(Cl)cc2)cc1 | 69 | . | 6.9 | . | . | . | / | / | NALP3 confirm=68;Casp1 ASC ctr=93;NALP3 yeast rt=94;Tb MetRS conf=13;Jurkat tox=36;TbMetRS FP orth=47
CCNC1=C(Cl)C(=O)c2ccccc2C1=O | . | . | . | . | . | . | / | /
SMILES | NLRP3 yeast inh | Bfl-1 A1 inh | TbMetRS inhib | MC4R barr agon | MC4R antagonist | NALP1 yeast inh | U2OS cAMP counter | MC4R cAMP antag | others
O=C(NCC(=O)N1CCN(S(=O)(=O)/C=C/c2ccccc2)CC1)c1ccccc1F | . | . | . | . | . | . | / | /
CC/C(C)=N\NC(=O)CNC(=O)c1ccc(Cl)cc1Cl | . | . | . | . | 31 | . | . | .
COC(=O)c1c(N2C(=O)CC(Sc3ccccc3C(=O)O)C2=O)sc2c1CCCC2 (centres undefined) | . | . | . | . | . | . | / | /
CCCc1nnc(NC(=O)c2nc(S(=O)(=O)Cc3ccc(C)cc3)ncc2Cl)s1 | . | . | . | . | 52 | . | 22 | 36
CCOc1ccc(Nc2ccc(N)c(S(=O)(=O)O)c2)cc1 | / | / | . | . | . | / | / | /
COc1cc(-c2nc3ccc4ccccc4c3c3c2CCC3)cc(OC)c1O | . | . | . | . | . | . | / | /
